Assay results reported in ChEMBL document CHEMBL4024771, “Optimization of Orally Bioavailable Enhancer of Zeste Homolog 2 (EZH2) Inhibitors Using Ligand and Property-Based Design Strategies: Identification of Development Candidate …” (J Med Chem, 2018).
≈ marks a conversion by molar mass, not a printed value.

Experiments:
KARPAS-422 = assay: Antiproliferative activity against human KARPAS422 cells after 72 hrs by resazurin assay; type: functional, cell-based
Liver = assay: (§1) Intrinsic clearance in human liver microsomes assessed per mg protein at 1 uM preincubated for 10 mins followed by NADPH addition measured after 45 mins by LC-MS/MS analysis; type: ADME, microsome; details: microsomes, 0.75 h, 1 µM
In short: (§2)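 Test compound (1 μM) with pooled liver microsomes (0.8 mg/mL protein) in 100 mM potassium phosphate pH 7.4, 10 min preincubation, started with 2 mM NADPH, 45 min at 37 °C, in triplicate. Samples quenched with cold methanol containing buspirone internal standard, analysed by LC−MS/MS. CLint derived from t1/2 of parent loss (log-linear slope).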

[1] = Kinetic solubility of the compound; type: physicochemical; details: for solubility kinetic: read-out: Kinetic_solubility
[2] = molecular target: Histone-lysine N-methyltransferase EZH2 (Homo sapiens, UniProt Q15910, Y641N); assay: Inhibition of EZH2 Y641N mutant (unknown origin) using oligonucleosomes as substrate after 60 mins in presence of [3H]SAM by scintillation counting analysis
Chain of Histone-lysine N-methyltransferase EZH2 (Homo sapiens, UniProt Q15910, Y641N) (Q15910 whole entry Y641N): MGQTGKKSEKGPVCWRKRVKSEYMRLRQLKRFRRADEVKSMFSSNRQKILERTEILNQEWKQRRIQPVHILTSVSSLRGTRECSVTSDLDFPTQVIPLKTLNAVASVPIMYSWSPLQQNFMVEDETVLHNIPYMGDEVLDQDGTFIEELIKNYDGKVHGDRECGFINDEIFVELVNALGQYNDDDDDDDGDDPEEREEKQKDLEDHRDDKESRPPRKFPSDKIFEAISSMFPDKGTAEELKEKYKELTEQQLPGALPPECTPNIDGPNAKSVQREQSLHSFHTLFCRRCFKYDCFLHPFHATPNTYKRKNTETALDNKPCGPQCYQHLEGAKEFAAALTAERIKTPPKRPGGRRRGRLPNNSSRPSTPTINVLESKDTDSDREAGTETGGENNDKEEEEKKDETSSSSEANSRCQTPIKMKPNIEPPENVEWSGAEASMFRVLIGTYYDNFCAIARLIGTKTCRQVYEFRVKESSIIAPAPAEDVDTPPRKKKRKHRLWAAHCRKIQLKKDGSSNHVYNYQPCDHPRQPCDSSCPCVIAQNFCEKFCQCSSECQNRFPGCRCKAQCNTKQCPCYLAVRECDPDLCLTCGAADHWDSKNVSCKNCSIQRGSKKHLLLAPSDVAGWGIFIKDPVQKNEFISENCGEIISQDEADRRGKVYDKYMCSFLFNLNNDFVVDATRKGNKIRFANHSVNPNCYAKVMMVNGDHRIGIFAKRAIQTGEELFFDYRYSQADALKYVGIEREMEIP

[3] = molecular target: Histone-lysine N-methyltransferase EZH2 (Homo sapiens, UniProt Q15910); assay: Inhibition of EZH2 in human KARPAS422 cells assessed as reduction in H3K27me3 level after 72 hrs by ELISA
Chain of Histone-lysine N-methyltransferase EZH2 (Homo sapiens, UniProt Q15910) (Q15910 whole entry): as the sequence (Q15910 whole entry Y641N) above, with N641Y counted along it

[4] = Passive permeability in MDCK cells at 2 uM after 90 mins by LC-MS/MS analysis; type: ADME, cell-based, Canis lupus familiaris; details: dog; for permeability: mdck, 2 µM; for Papp at […], 2 µM: MDCK, read-out: permeability
In short: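 Low-efflux MDCK cells (MDCK-LE) on 96-well inserts, used on day 4. Monodirectional transport of 2 μM drug in transport buffer with 0.1% DMSO at 37 °C. Donor and receiver sampled at 0 and 90 min for LC−MS/MS. Donor pH 6.5 and 7.4, receiver pH 7.4.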

[5] = Lipophilicity, log D of the compound at pH 7.4; details: buffer
[6] = as §1; type: ADME, microsome; details: liver microsomes, read-out: CLH; in short: as §2

| IC50 (KARPAS-422; karpas-422) [nM] | microsomal CLint (Liver) [µL/min/mg] | Kinetic_solubility [1] [µM] | Ki [2] [nM] | IC50 [3] [nM] | permeability [4] [×10⁻⁶ cm/s] | logD ([5]; pH 7.4, logD) | Papp at […], 2 µM [4] [×10⁻⁶ cm/s] | solubility kinetic [1] [µM] | logD ([5]; pH 7.4) | microsomal CLint at 1 µM [6] [µL/min/mg] | IC50 (KARPAS-422; Homo sapiens, KARPAS-422, 72 h) [nM] | SMILES |
| --- | --- | --- | --- | --- | --- | --- | --- | --- | --- | --- | --- | --- |
| 406 | 93.3 | 457 | 30 | 494 | 15.4 | – | – | – | – | – | – | COC(c1cc(Cl)c2c(c1Cl)C(=O)N(Cc1c(C)cc(C)[nH]c1=O)CC2)C1CCOC1 (single isomer, unassigned; (-)10c) |
| 124 | 66.3 | 324 | 4.6 | 139 | – | 2.8 | 10.9 | – | – | – | – | CCC(CO)c1cc(Cl)c2c(c1Cl)C(=O)N(Cc1c(C)cc(C)[nH]c1=O)CC2 (single isomer, unassigned; (+)) |
| 24 | 52.5 | – | – | – | – | – | 5.3 | 161 (≈ 80.4 µg/mL) | – | – | – | COC(c1cc(Cl)c2c(c1Cl)C(=O)N(Cc1c(C)cc(C)[nH]c1=O)CC2)C1CS(=O)(=O)C1 (stereo in doubt; (+)-19a) |
| 113 | 97.2 | 521 | 42 | 110 | 8.4 | – | – | – | – | – | – | COc1cc(C)[nH]c(=O)c1CN1CCc2c(Cl)cc(C(OC)C3CCOC3)c(Cl)c2C1=O (single isomer, unassigned; form 1) |
| 22 | 92.6 | – | – | – | – | 2.9 | 11.5 | 532 (≈ 277 µg/mL) | – | – | – | COC(c1cc(Cl)c2c(c1Cl)C(=O)N(Cc1c(C)cc(C)[nH]c1=O)CC2)C1CCN(C(C)=O)CC1 (single isomer, unassigned; (+)) |
| 9 | 60 | – | < 0.1 | 4 | – | 2.5 | 7.2 | 433 (≈ 208 µg/mL) | – | – | – | COc1cc(C)[nH]c(=O)c1CN1CCc2c(Cl)cc(C(OC)C3CCOC3)c(Cl)c2C1=O (single isomer, unassigned; (+)) |
| 10 | 25.6 | – | – | – | – | 1.7 | 1.5 | 480 (≈ 265 µg/mL) | – | – | – | COc1cc(C)[nH]c(=O)c1CN1CCc2c(Cl)cc(C(OC)C3CCN(C(=O)CO)CC3)c(Cl)c2C1=O (single isomer, unassigned; (+)) |
| 970 | 15 | 415 | – | – | 5.7 | – | – | – | – | – | – | COC(c1cc(Cl)c2c(c1Cl)C(=O)N(Cc1c(C)cc(C)[nH]c1=O)CC2)C1CCS(=O)(=O)CC1 (single isomer, unassigned; (-)) |
| 4830 | 23 | 159 | – | – | 6.1 | – | – | – | – | – | – | COC(c1cc(Cl)c2c(c1Cl)C(=O)N(Cc1c(C)cc(C)[nH]c1=O)CC2)C1CS(=O)(=O)C1 (single isomer, unassigned) |
| 183 | 105 | 33 | 9 | 72 | – | – | 18.2 | – | – | – | – | CCC(OC)c1cc(Cl)c2c(c1Cl)C(=O)N(Cc1c(C)cc(C)[nH]c1=O)CC2 (single isomer, unassigned; (+)) |
| 34 | 124 | – | 2.9 | 62 | – | 2.4 | 12 | 453 (≈ 233 µg/mL) | – | – | – | CCOC(c1cc(Cl)c2c(c1Cl)C(=O)N(Cc1c(C)cc(C)[nH]c1=O)CC2)C1CS(=O)(=O)C1 (single isomer, unassigned; (+)) |
| 21 | 42 | – | 0.25 | 13 | – | 2.2 | 7.3 | 508 (≈ 273 µg/mL) | – | – | – | COC(c1cc(Cl)c2c(c1Cl)C(=O)N(Cc1c(C)cc(C)[nH]c1=O)CC2)C1CCN(C(=O)CO)CC1 (stereo in doubt; (+)-16a) |
| 282 | 158 | 55.3 | – | – | – | 3.3 | 26 | – | – | – | – | COC(C)c1cc(Cl)c2c(c1Cl)C(=O)N(Cc1c(C)cc(C)[nH]c1=O)CC2 (stereo in doubt; (-)9a) |
| 3550 | 8 | – | 420 | 5350 | 15.7 | – | – | 56 (≈ 22.9 µg/mL) | – | – | – | CCC(O)c1cc(Cl)c2c(c1Cl)C(=O)N(Cc1c(C)cc(C)[nH]c1=O)CC2 (stereo in doubt; (-)-3b) |
| 11 | < 10.2 | – | < 0.1 | 9 | – | 1.4 | 2.7 | 639 (≈ 315 µg/mL) | – | – | – | COC(c1cc(Cl)c2c(c1Cl)C(=O)N(Cc1c(C)cc(C)[nH]c1=O)CC2)C1CCN(C)CC1 (single isomer, unassigned; (+)) |
| 122 | 21.2 | – | – | – | – | 2 | 5.8 | 596 (≈ 276 µg/mL) | – | – | – | Cc1cc(C)c(CN2CCc3c(Cl)cc(C(CO)c4ccon4)c(Cl)c3C2=O)c(=O)[nH]1 (single isomer, unassigned; (+)) |
| 5560 | 45.7 | 446 | 460 | 6080 | 7.7 | – | – | – | 2.3 | – | – | CCOC(c1cc(Cl)c2c(c1Cl)C(=O)N(Cc1c(C)cc(C)[nH]c1=O)CC2)C1CS(=O)(=O)C1 (single isomer, unassigned) |
| 50 | 128 | 439 | 1.9 | 47 | 18.7 | – | – | – | – | – | – | COC(c1cc(Cl)c2c(c1Cl)C(=O)N(Cc1c(C)cc(C)[nH]c1=O)CC2)C1CCOC1 (single isomer, unassigned; (+)) |
| 24 | 40 | – | – | – | – | 2.2 | 6.3 | 373 (≈ 197 µg/mL) | – | – | – | COC(c1cc(Cl)c2c(c1Cl)C(=O)N(Cc1c(C)cc(C)[nH]c1=O)CC2)C1CCS(=O)(=O)CC1 (stereo in doubt; (+)-18a) |
| 24 | 66.9 | 439 | 0.19 | 16 | 7.2 | – | – | – | – | – | – | COc1cc(C)[nH]c(=O)c1CN1CCc2c(Cl)cc(C(OC)C3CCOC3)c(Cl)c2C1=O (stereo in doubt; 22b) |
| 250 | 12.6 | 453 | – | – | 1.1 | – | – | – | – | – | – | COc1cc(C)[nH]c(=O)c1CN1CCc2c(Cl)cc(C(OC)C3CCN(C(=O)CO)CC3)c(Cl)c2C1=O (single isomer, unassigned; (-)) |
| 559 | – | 512 | 350 | 253 | 4.8 | – | – | – | 2.2 | 168 | – | COc1cc(C)[nH]c(=O)c1CN1CCc2c(Cl)cc(C(OC)C3(C)COC3)c(Cl)c2C1=O (stereo in doubt; (-)-24b) |
| – | – | – | 8 | 40 | – | 2.1 | 4.1 | 430 (≈ 200 µg/mL) | – | 51.6 | 63 | Cc1cc(C)c(CN2CCc3c(Cl)cc([C@H](CO)[C@H]4CCCO4)c(Cl)c3C2=O)c(=O)[nH]1 |
